# Laboratory results reported in ChEMBL document CHEMBL5724801, “EUbOPEN Chemogenomics Library - Multiplex” (2024).
# Several values for one entry are separate records, joined by “and”; a condition that tells them apart may be missing. Equal values may be shown once.
# Test system: HEK-293T
# Test: Multiplex assay against HEK293T
# Type: toxicity, cell-based
# Conditions: human
# Method in brief: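 Live cells were stained at seeding with Hoechst33342, BioTracker Green Microtubule Cytoskeleton Dye, MitoTracker Red and Annexin V Alexa Fluor 680, then imaged on a CQ1 microscope at 37°C and 5% CO2 after compound addition. CellPathfinder machine-learning gating split cells into Hoechst high-intensity objects or normal cells. Normal cells were split into healthy, pyknosed or fragmented nuclei, and pyknosed cells into mitotic or apoptotic. Tubulin, mitochondrial-mass and membrane-permeability phenotypes are per cents of healthy-nucleus cells.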
# [1] = 12 h, 1 µM, compound concentration 1 uM
# [2] = 12 h, 10 µM, compound concentration 10 uM
# [3] = 24 h, 1 µM, compound concentration 1 uM
# [4] = 24 h, 10 µM, compound concentration 10 uM
# [5] = 48 h, 1 µM, compound concentration 1 uM
# [6] = 48 h, 10 µM, compound concentration 10 uM
smiles,measurement,setting,value
CN(C)Cc1cccc(NC(=C2C(=O)Nc3cc(C(=O)N(C)C)ccc32)c2ccccc2)c1,Population Apoptotic (%),[1],14.71% and 13.93%
same,Population Hoechst High Intensity Objects (%),[1],0%
same,Population Membrane Permeable-Phenotype (%),[1],2.97% and 0%
same,Population Mitochondria Different-Phenotype (%),[1],27.72% and 21.05%
same,Population Mitotic Cells (%),[1],85.29% and 86.07%
same,Population Normal (%),[1],100%
same,Population Pyknosed Nuclei (%),[1],32.08% and 85.31%
same,Total Cell Count,[1],424 and 143
same,Population Apoptotic (%),[2],28.57% and 37.07%
same,Population Fragmented Nuclei (%),[2],3.59% and 6.21%
same,Population Hoechst High Intensity Objects (%),[2],0.65% and 0%
same,Population Membrane Permeable-Phenotype (%),[2],0.65% and 0%
same,Population Mitochondria Different-Phenotype (%),[2],22.58% and 0%
same,Population Mitotic Cells (%),[2],71.43% and 62.93%
same,Population Normal (%),[2],99.35% and 100%
same,Population Pyknosed Nuclei (%),[2],45.75% and 80%
same,Population Tubulin-Different-Phenotype (%),[2],30.97% and 70%
same,Total Cell Count,[2],308 and 145
same,Population Apoptotic (%),[3],14.29% and 19.69%
same,Population Healthy Nuclei (%),[3],68.64% and 31.44%
same,Population Hoechst High Intensity Objects (%),[3],0% and 1.52%
same,Population Membrane Permeable-Phenotype (%),[3],1.78% and 1.64%
same,Population Mitochondria Different-Phenotype (%),[3],11.17% and 11.48%
same,Population Mitotic Cells (%),[3],85.71% and 80.31%
same,Population Normal (%),[3],100% and 98.48%
same,Population Tubulin-Different-Phenotype (%),[3],15.48% and 9.84%
same,Total Cell Count,[3],574 and 197
same,Population Apoptotic (%),[4],47.22% and 65.45%
same,Population Fragmented Nuclei (%),[4],1.9% and 4%
same,Population Hoechst High Intensity Objects (%),[4],0%
same,Population Membrane Permeable-Phenotype (%),[4],1.58% and 2.94%
same,Population Mitochondria Different-Phenotype (%),[4],28.85% and 52.94%
same,Population Mitotic Cells (%),[4],52.78% and 34.55%
same,Population Normal (%),[4],100%
same,Population Pyknosed Nuclei (%),[4],29.35% and 73.33%
same,Population Tubulin-Different-Phenotype (%),[4],57.71% and 41.18%
same,Total Cell Count,[4],368 and 150
same,Population Fragmented Nuclei (%),[5],9.11% and 4.39%
same,Population Healthy Nuclei (%),[5],81.42% and 58.77%
same,Population Hoechst High Intensity Objects (%),[5],0.09% and 1.3%
same,Population Membrane Permeable-Phenotype (%),[5],9.75% and 2.24%
same,Population Mitochondria Different-Phenotype (%),[5],13.07% and 33.58%
same,Population Mitotic Cells (%),[5],98.1% and 79.76%
same,Population Normal (%),[5],99.91% and 98.7%
same,Population Apoptotic (%),[6],35.58% and 37.33%
same,Population Fragmented Nuclei (%),[6],1.61% and 2.67%
same,Population Healthy Nuclei (%),[6],79.82% and 47.33%
same,Population Hoechst High Intensity Objects (%),[6],0%
same,Population Membrane Permeable-Phenotype (%),[6],2.91% and 2.82%
same,Population Mitochondria Different-Phenotype (%),[6],76.06% and 67.61%
same,Population Mitotic Cells (%),[6],64.42% and 62.67%
same,Population Normal (%),[6],100%
same,Population Pyknosed Nuclei (%),[6],18.57% and 50%
Cc1c(Cc2ccc3ccccc3n2)c2cc(F)ccc2n1CC(=O)O [TIMAPIPRANT],Population Apoptotic (%),[1],42%
same,Population Fragmented Nuclei (%),[1],7% and 6%
same,Population Healthy Nuclei (%),[1],80%
same,Population Hoechst High Intensity Objects (%),[1],10% and 7%
same,Population Membrane Permeable-Phenotype (%),[1],0%
same,Population Mitochondria Different-Phenotype (%),[1],36% and 55%
same,Population Mitotic Cells (%),[1],57%
same,Population Normal (%),[1],89% and 92%
same,Population Pyknosed Nuclei (%),[1],11% and 12%
same,Population Tubulin-Different-Phenotype (%),[1],20% and 16%
same,Total Cell Count,[1],394 and 280
same,Population Apoptotic (%),[2],32% and 33%
same,Population Fragmented Nuclei (%),[2],7% and 6%
same,Population Healthy Nuclei (%),[2],78%
same,Population Hoechst High Intensity Objects (%),[2],6% and 5%
same,Population Membrane Permeable-Phenotype (%),[2],0%
same,Population Mitochondria Different-Phenotype (%),[2],55% and 63%
same,Population Mitotic Cells (%),[2],67% and 66%
same,Population Normal (%),[2],93% and 94%
same,Population Pyknosed Nuclei (%),[2],14% and 15%
same,Population Tubulin-Different-Phenotype (%),[2],38% and 28%
same,Total Cell Count,[2],434 and 354
same,Population Apoptotic (%),[3],31% and 53%
same,Population Fragmented Nuclei (%),[3],10% and 7%
same,Population Healthy Nuclei (%),[3],81% and 83%
same,Population Hoechst High Intensity Objects (%),[3],4% and 5%
same,Population Membrane Permeable-Phenotype (%),[3],1% and 0%
same,Population Mitochondria Different-Phenotype (%),[3],20% and 38%
same,Population Mitotic Cells (%),[3],68% and 46%
same,Population Normal (%),[3],95% and 94%
same,Population Pyknosed Nuclei (%),[3],8%
same,Population Tubulin-Different-Phenotype (%),[3],15%
same,Total Cell Count,[3],516 and 381
same,Population Apoptotic (%),[4],32% and 37%
same,Population Fragmented Nuclei (%),[4],7% and 12%
same,Population Healthy Nuclei (%),[4],78% and 77%
same,Population Hoechst High Intensity Objects (%),[4],4% and 5%
same,Population Membrane Permeable-Phenotype (%),[4],0%
same,Population Mitochondria Different-Phenotype (%),[4],31% and 44%
same,Population Mitotic Cells (%),[4],67% and 62%
same,Population Normal (%),[4],95% and 94%
same,Population Pyknosed Nuclei (%),[4],13% and 10%
same,Population Tubulin-Different-Phenotype (%),[4],28% and 20%
same,Total Cell Count,[4],560 and 475
same,Population Apoptotic (%),[5],26% and 17%
same,Population Fragmented Nuclei (%),[5],13% and 15%
same,Population Healthy Nuclei (%),[5],78% and 76%
same,Population Hoechst High Intensity Objects (%),[5],2% and 3%
same,Population Membrane Permeable-Phenotype (%),[5],1% and 0%
same,Population Mitochondria Different-Phenotype (%),[5],9% and 25%
same,Population Mitotic Cells (%),[5],73% and 82%
same,Population Normal (%),[5],97% and 96%
same,Population Pyknosed Nuclei (%),[5],8%
same,Population Tubulin-Different-Phenotype (%),[5],6% and 12%
same,Total Cell Count,[5],799 and 566
same,Population Apoptotic (%),[6],33% and 36%
same,Population Fragmented Nuclei (%),[6],10% and 14%
same,Population Healthy Nuclei (%),[6],79% and 78%
same,Population Hoechst High Intensity Objects (%),[6],4%
same,Population Membrane Permeable-Phenotype (%),[6],1% and 0%
same,Population Mitochondria Different-Phenotype (%),[6],24% and 33%
same,Population Mitotic Cells (%),[6],66% and 63%
same,Population Normal (%),[6],95%
same,Population Pyknosed Nuclei (%),[6],9% and 6%
same,Population Tubulin-Different-Phenotype (%),[6],17% and 16%
same,Total Cell Count,[6],752 and 630
CC(=O)NCC(=O)N1[C@@H]2CC[C@H]1c1ccc(Nc3ncc(C(F)(F)F)c(NC4CCC4)n3)cc12 [PF-03814735],Population Apoptotic (%),[1],13.45% and 7.26%
same,Population Fragmented Nuclei (%),[1],1.8% and 4%
same,Population Hoechst High Intensity Objects (%),[1],0.36% and 0%
same,Population Membrane Permeable-Phenotype (%),[1],0% and 5%
same,Population Mitochondria Different-Phenotype (%),[1],42.86% and 15%
same,Population Mitotic Cells (%),[1],86.55% and 92.74%
same,Population Normal (%),[1],99.64% and 100%
same,Population Pyknosed Nuclei (%),[1],42.81% and 82.67%
same,Total Cell Count,[1],279 and 150
same,Population Apoptotic (%),[2],22.73% and 21.78%
same,Population Fragmented Nuclei (%),[2],2.61% and 0.88%
same,Population Hoechst High Intensity Objects (%),[2],0.65% and 0%
same,Population Membrane Permeable-Phenotype (%),[2],0%
same,Population Mitochondria Different-Phenotype (%),[2],27.87% and 27.27%
same,Population Mitotic Cells (%),[2],77.27% and 78.22%
same,Population Normal (%),[2],99.35% and 100%
same,Population Pyknosed Nuclei (%),[2],57.52% and 89.38%
same,Population Tubulin-Different-Phenotype (%),[2],75.41% and 45.45%
same,Total Cell Count,[2],154 and 113
same,Population Apoptotic (%),[3],21.25% and 13.04%
same,Population Fragmented Nuclei (%),[3],1.47% and 2.07%
same,Population Healthy Nuclei (%),[3],75.07% and 34.48%
same,Population Hoechst High Intensity Objects (%),[3],0%
same,Population Membrane Permeable-Phenotype (%),[3],0.78% and 4%
same,Population Mitochondria Different-Phenotype (%),[3],20.31% and 10%
same,Population Mitotic Cells (%),[3],78.75% and 86.96%
same,Population Normal (%),[3],100%
same,Population Pyknosed Nuclei (%),[3],23.46% and 63.45%
same,Total Cell Count,[3],341 and 145
same,Population Apoptotic (%),[4],65.09% and 50.43%
same,Population Fragmented Nuclei (%),[4],0.99% and 0.8%
same,Population Hoechst High Intensity Objects (%),[4],0%
same,Population Membrane Permeable-Phenotype (%),[4],0%
same,Population Mitochondria Different-Phenotype (%),[4],90.53% and 33.33%
same,Population Mitotic Cells (%),[4],34.91% and 49.57%
same,Population Normal (%),[4],100%
same,Population Pyknosed Nuclei (%),[4],52.22% and 92%
same,Total Cell Count,[4],203 and 125
same,Population Apoptotic (%),[5],15.15% and 12.5%
same,Population Fragmented Nuclei (%),[5],5.66% and 2.01%
same,Population Healthy Nuclei (%),[5],86.88% and 71.14%
same,Population Hoechst High Intensity Objects (%),[5],0%
same,Population Membrane Permeable-Phenotype (%),[5],3.65% and 1.89%
same,Population Mitotic Cells (%),[5],84.85% and 87.5%
same,Population Normal (%),[5],100%
same,Total Cell Count,[5],442 and 149
same,Population Apoptotic (%),[6],68.24% and 37.78%
same,Population Fragmented Nuclei (%),[6],2.53% and 2.44%
same,Population Healthy Nuclei (%),[6],61.6% and 24.39%
same,Population Hoechst High Intensity Objects (%),[6],0%
same,Population Membrane Permeable-Phenotype (%),[6],0.68% and 0%
same,Population Mitochondria Different-Phenotype (%),[6],97.95% and 76.67%
same,Population Mitotic Cells (%),[6],31.76% and 62.22%
same,Population Normal (%),[6],100%
same,Population Pyknosed Nuclei (%),[6],35.86% and 73.17%
same,Total Cell Count,[6],237 and 123
